From PubChem BioAssay AID871 (The Scripps Research Institute Molecular Screening Center, 2007)
Screen size: about 190,000 compounds; about 1,800 (0.95%) were called active. This is one part of a sample in which actives are shown more often than they occur.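 The calls were made as follows: active = activation above the screen-wide mean of compound activation plus 3 SD (cut at about 130% in these data); inactive = the rest.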

Test: IL-6 driven STAT3 reporter potentiators, primary screen, U3A cells, luciferase, luminescence, MLSCN library (AID 871);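 also: 0% = background luminescence of wells with medium and substrate only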
Settings: IL-6 STAT3-luciferase reporter, at 5.6 µM, hits give high values, 100% = signal with IL-6 EC80 alone
Summary of the method: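 Test system: human U3A cells carrying STAT3-luciferase construct; control set: IL-6-only wells as 100% reference; timing: compound pre-incubation 1 h before IL-6, then 6 h stimulation at 37 °C; also added: IL-6 stimulus at 33 ng/mL final; evaluation: % activation versus median of IL-6-stimulated wells; detection: reporter luminescence signal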

SMILES	activation (% of control)
CCCN(CCC)c1c([N+](=O)[O-])c(=O)oc2ccccc12	96.6% (inactive)
Cc1nc(C)c(C(=O)Nc2cccc(C)c2C)o1	105% (inactive)
Cc1ccc(C(=O)Nc2cccc3ncccc23)cc1[N+](=O)[O-]	94.5% (inactive)
COc1ccc([N+](=O)[O-])cc1NC(=O)C(C)OC(=O)C1c2ccccc2Oc2ccccc21 (configuration not stated)	106% (inactive)
CCn1c(Cc2ccccc2)nnc1SCc1nc2ccccc2c(=O)[nH]1	107% (inactive)
CCN(CC)CCN(C(=O)c1ccc(N2C(=O)CCC2=O)cc1)c1nc2cc3c(cc2s1)OCO3	107% (inactive)
CSc1nc2sc3c(c2c(=O)[nH]1)CCc1ccccc1-3	136% (active)
Cc1ccccc1CC1(CO)CCCN(Cc2ccc3c(c2)OCCO3)C1 (configuration not stated)	93.5% (inactive)
Cc1ccc(-n2c(SCC(=O)Nc3ncc(Cl)cc3Cl)nc3ccccc32)cc1	98% (inactive)
Cc1ccc2c(c1)c1ncn(CCC3=CCCCC3)c(=O)c1n2C	104% (inactive)
Cc1nn(CC2CC2)c(=O)n1N(C)c1ncc(C(F)(F)F)cc1Cl	99.4% (inactive)
O=C(CNS(=O)(=O)c1ccccc1)NCC(=O)OCc1ccccc1F	108% (inactive)
COCc1ccc(C(=O)N2CCc3c([nH]c4ccccc34)C2c2ccccn2)s1 (configuration not stated)	96.9% (inactive)
COc1ccc(-c2c3c(=O)n(C)c(=O)n(C)c3cn2-c2cccc(OC)c2)cc1	154% (active)
O=C(c1cn2ccccc2n1)N1CCc2c([nH]c3ccccc23)C1c1ccccn1 (configuration not stated)	105% (inactive)
O=C(C1=C(O)C(=O)N(c2ncccn2)C1c1cccs1)c1ccco1 (configuration not stated)	134% (active)
CC(C)CNC(=O)COC(=O)/C=C/c1ccccc1[N+](=O)[O-]	145% (active)
Oc1oc(-c2ccccc2Br)nc1/C=N/c1ccccn1	107% (inactive)
CC(=O)Nc1ccc(Nc2nc3c(S(=O)(=O)c4ccc(C)c(C)c4)nnn3c3ccccc23)cc1	95.2% (inactive)
Cc1c(C(=O)CN2CCOCC2)[nH]c2ccccc12	121% (inactive)
CC(C)OCCCNc1ncnc2c1[nH]c1ccc(F)cc12	36.3% (inactive)
O=C(N/N=C1\CCSC1)c1cc(Cl)ccc1O	100% (inactive)
Cc1ccc(C(=O)N/C(=C/c2ccco2)C(=O)NCCc2c[nH]c3ccccc23)cc1C	134% (active)
COc1ccc2c(Cl)c(C(=O)NCc3ccco3)sc2c1	95.9% (inactive)
O=C(NCCCO)/C(=C\C=C\c1ccccc1)NC(=O)c1ccccc1Cl	101% (inactive)

SMILES	activation (% of control)
CSCCC(NC(=O)COc1ccccc1)C(=O)OCC(=O)c1cc2ccccc2o1 (configuration not stated)	116% (inactive)
CC(C)(C)C(=O)CN1C2=NCCN2c2ccccc21	96.1% (inactive)
CCOC(=O)CNC(=O)/C=C/c1c(Cl)cccc1Cl	86.6% (inactive)
Cc1ccc2c(c1)c1ncnc(N3CCc4ccccc4C3)c1n2C	133% (active)
CCn1c(SCC(=O)Nc2ccc(S(=O)(=O)Nc3onc(C)c3C)cc2)nnc1-c1ccccc1	98.7% (inactive)
O=C(Cc1ccccc1Cl)N1CCN(c2ccccn2)CC1	100% (inactive)
O=C(O)CS/C(=C\c1ccc(F)cc1)c1nc2ccccc2s1	136% (active)
CCN=c1sc(C(=O)Nc2ccccc2)c(C)n1CC	84.4% (inactive)
Cc1c(-c2ccccc2)n[nH]c1C(=O)N=Nc1c(O)[nH]c2ccccc12	84.5% (inactive)
Cc1nc2scc(-c3cccs3)c2c(=O)n1N	97.7% (inactive)
CCn1c(NC(=O)c2nn(C)cc2Br)nc2ccccc21	96.8% (inactive)
CCCCn1c(=O)c(C(C)=O)c(O)c2ccccc21	106% (inactive)
O=C(NCc1ccco1)c1cccn2c(=O)c3c4c(sc3nc12)CCCC4	154% (active)
O=C1NC(c2ccccc2)=NC1(Nc1ccccn1)C(F)(F)F (configuration not stated)	100% (inactive)
O=C(Nc1nnc(C2CC2)s1)C1=NN(C2CCS(=O)(=O)C2)C(=O)CC1 (configuration not stated)	103% (inactive)
O=C(CNC1CCCCC1)NCC1(c2ccccc2)CCCC1	112% (inactive)
Cc1ccc(NC(=O)c2sc3nc(N)c(C#N)cc3c2N)cc1	100% (inactive)
O=C(O)CCCCc1nc2ccccc2s1	94.9% (inactive)
C=CCOc1ccc(/C=N/NC(=O)C(C)Sc2ccccn2)cc1OCC (configuration not stated)	106% (inactive)
CSCCC(NC(=O)c1ccco1)C(=O)OCC(=O)Nc1ncc(Cl)c(C)c1Cl (configuration not stated)	145% (active)
O=C(CCNC(=O)c1ccc([N+](=O)[O-])cc1)Nc1ccccc1N1CCOCC1	104% (inactive)
Cn1c(=O)c2cc(S(=O)(=O)NCCC(=O)Nc3ccc(F)cc3F)ccc2n(C)c1=O	109% (inactive)
COc1cc(NS(=O)(=O)c2ccc(N=Cc3c(C)[nH]n(-c4ccccc4)c3=O)cc2)nc(OC)n1	111% (inactive)
COc1ccc(/C=N/n2c(C)cc(C)cc2=O)cc1	83.5% (inactive)
O=C(Nc1cc(C(F)(F)F)ccc1Cl)c1cc(C2CC2)on1	150% (active)

SMILES	activation (% of control)
O=C(c1ccncc1)N1CCN(c2ccc3ccccc3n2)CC1	90% (inactive)
COc1ccc(C2C(C(C)=O)=C(O)C(=O)N2CCc2c[nH]c3ccccc23)cc1 (configuration not stated)	108% (inactive)
OC(COc1ccc2ccccc2c1)CN1CCOCC1 (configuration not stated)	159% (active)
COc1cccc(-n2c(=S)[nH]c3c(oc4ccccc43)c2=O)c1	136% (active)
COc1cccc2sc(NNC(=O)c3nc4ccccc4s3)nc12	120% (inactive)
Cc1ccc2nsnc2c1NC(=O)c1ccccc1[N+](=O)[O-]	99.5% (inactive)
N#Cc1ccc(C(=O)Nc2cccc3cccnc23)c(F)c1	87.4% (inactive)
C/C(=N\NC(=O)CCn1nc(C)cc1C)C(C)(C)C	95.6% (inactive)
CCOC(=O)c1c(-c2ccccc2)csc1NC(=S)NC(=O)c1ccccc1	106% (inactive)
CCn1c(SCC(=O)N/N=C/C=C/c2ccccc2[N+](=O)[O-])nnc1-c1ccccc1	138% (active)
CCCS(=O)(=O)N1CCC(CCOc2ccccc2)(C(=O)OCC)CC1	95.8% (inactive)
O=C(C1=C(O)C(=O)N(Cc2ccccc2)C1c1cccnc1)c1ccco1 (configuration not stated)	100% (inactive)
Fc1ccc2nc(-c3ccccc3)nc(SCc3nnc(-c4ccccc4)o3)c2c1	141% (active)
Cc1ccc(S(=O)(=O)c2ccc(Cl)cc2)cc1S(=O)(=O)NC(C(=O)O)C(C)C (configuration not stated)	102% (inactive)
COC(=O)c1c(-c2cccs2)csc1NC(=O)CSc1ncnc2sc(C)c(C)c12	93.1% (inactive)
Cc1cccc(OP(=O)(Nc2c(C)n(C)n(-c3ccccc3)c2=O)Oc2cccc(C)c2)c1	98.3% (inactive)
COc1ccccc1NC(=O)CCCc1c[nH]c2ccccc12	88.8% (inactive)
CC(C)NC(=O)C(=O)NCCCOC(C)C	101% (inactive)
CCOc1ccc2c(=O)c(-c3ccc4c(c3)OCCCO4)c(C)oc2c1	98.4% (inactive)
COc1ccccc1C(=O)NNC(=O)c1ccc(NC(=O)c2ccccc2)cc1	134% (active)
CCOC(=O)N1CCN(C(=O)c2cc3c(-c4ccc(Cl)cc4)nn(C)c3s2)CC1	107% (inactive)
Cc1cc2oc(=O)cc(CN3CCN(S(=O)(=O)c4cccs4)CC3)c2cc1C(C)C	98.7% (inactive)
CN1CCN(c2ccc([N+](=O)[O-])c(Sc3nc4ccccc4[nH]3)c2)CC1	137% (active)
COc1ccc2c(c1)CCc1cn3ncc(C#N)c3nc1-2	100% (inactive)
O=C(C1CCN(C2CCN(Cc3cccc4c3OCO4)CC2)CC1)N1CCOCC1	108% (inactive)

SMILES	activation (% of control)
CCOP(=O)(OCC)C(Nc1cccc(C)c1)c1ccc(F)cc1 (configuration not stated)	95.7% (inactive)
O=C(O/N=C(/c1ccccc1)c1ccncc1)c1ccccc1[N+](=O)[O-]	113% (inactive)
CN(C)S(=O)(=O)c1cc(NC(=O)CN2C(=O)NC3(CCCc4ccccc43)C2=O)ccc1Cl (configuration not stated)	105% (inactive)
COc1ccc2c(CC(=O)OCC(=O)Nc3ccccc3[N+](=O)[O-])coc2c1	110% (inactive)
Cc1ccc(-n2cnc3ncnc(-c4ccccc4)c32)cc1	94.7% (inactive)
CC(=O)Nc1ccc(NC(=O)COc2ncnc3ccccc23)cc1	95.9% (inactive)
CN1C(=O)/C(=C\c2cc(Br)cs2)c2ccccc21	178% (active)
CCOC(=O)CC(=O)CSc1nc(-c2ccccc2)cc(-c2ccc(Cl)cc2)c1C#N	98.1% (inactive)
Cn1c(=NC(=O)C2CC2)sc2cc(F)cc(F)c21	135% (active)
O=C(CC1NCCc2ccccc21)Nc1cccc(Cl)c1 (configuration not stated)	100% (inactive)
CCCC1OC23CCCCC2C(C#N)(C#N)C1(C#N)C(=N)O3 (configuration not stated)	104% (inactive)
Cc1ccc(-n2c(SCC(=O)N/N=C/C=C/c3ccccc3[N+](=O)[O-])nc3ccccc3c2=O)cc1	97.7% (inactive)
COc1ccc(CN2CCN(Cc3cn(C)nc3-c3ccccc3)CC2CCO)c(C)c1C (configuration not stated)	105% (inactive)
CC(C)CNC(=O)COC(=O)/C=C/c1ccco1	105% (inactive)
CCN(Cc1cc2cc(C)ccc2[nH]c1=O)S(=O)(=O)c1ccccc1	91.2% (inactive)
CC(C)C(C)(C#N)NC(=O)CSc1nc2scc(-c3ccccc3)c2c(=O)[nH]1 (configuration not stated)	108% (inactive)
OC(COc1ccc2ccccc2c1)Cn1cncn1 (configuration not stated)	97.5% (inactive)
COc1cc(/C=C/C(=O)OCC(=O)NC(=O)NCc2ccccc2)ccc1OCC#N	95.5% (inactive)
N#CCSc1nn(-c2ccc(F)cc2)c(=S)s1	103% (inactive)
C/C(=C\c1ccco1)CN1CCC(N2CCC(C(=O)N3CCOCC3)CC2)CC1	110% (inactive)
N#Cc1ncc(C(F)(F)F)cc1Oc1cccnc1	107% (inactive)
Cc1nc(NC(=O)CN(C)S(=O)(=O)c2ccc(Cl)cc2)sc1C	106% (inactive)
